The format of series [1] is in vivo. Conditions: human, plasma, po, 10 mg. An outline of the steps: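 Single-center, randomized, open-label, three-period, six-sequence crossover in healthy volunteers. Each drug was given alone and with the other as a single oral dose after a 10-h fast. Blood was sampled to 72 h, and washout was at least 21 days. Plasma was analysed by LC-MS with stable isotope-labeled internal standards. Noncompartmental parameters: AUC0-T by linear trapezoidal rule, AUC∞ = AUC0-T + Clast/λz.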

Series [2] in a line: Study 3: safety, treatment-emergent adverse events. Conditions: BISO 10 mg, RAMI 10 mg alone or together, % of subjects in the Safety population in each treatment group. The format is in vivo, human.
The nature of series [3]: Bioequivalence studies 1 and 2: PK summary across both treatments and studies. The format is in vivo, human. Summed up: (§1)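 Single-center, randomized, open-label, laboratory-blinded, two-period, two-sequence crossover in healthy volunteers. Each subject got one oral dose of the fixed-dose combination or the co-administered reference tablets with ~240 ml water after a 10-h fast. Washout was at least 21 days. Parent drugs were measured in plasma by LC-MS after protein precipitation. Noncompartmental analysis used actual times, with t½ = ln(2)/λz.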

Series [4] is classed as in vivo, human. An outline of the steps:
as §1

The format of series [5] is in vivo. Conditions: human, plasma, oral, 5 mg. An outline of the steps:
as §1

The structures appear in SMILES notation. Like-named read-outs stand apart in the source and are kept apart here.

The source of these data is PMC8742637 (Clinical and Translational Science, 2021).

As for `CC(C)NCC(O)COc1ccc(COCCOC(C)C)cc1` (stereo not drawn) [BISO, bisoprolol], in series [1], the AUC(0-inf) (in general, the area under the concentration-time curve extrapolated to infinity) worked out at 777 ng·h/mL; the AUC(0-t) (as a rule, exposure summed from dosing to a finite time, without extrapolation to infinity) was found to be 732 ng·h/mL; the Cmax (usually the highest concentration seen after dosing) was 42.6 ng/mL; the Tmax (in general, the time from dosing to the highest level) stood at 2.33 h. Further, the half-life (in general, the time needed for the level to fall by half in the phase considered) in series [1] is 11.2 h. For the same compound, in series [2], the “Subjects with at least one drug‐related TEAE” value is listed as 4 (13.8) n (%). Moreover, the “time after dosing at which BISO peak concentrations were achieved” value in series [3] (across both treatments, studies 1 and 2, BISO 10 mg single oral dose, fasting) is recorded as 2.33 h. The half-life in series [3] (human, plasma, oral) is 10.7 to 10.9 h.

Regarding `CCOC(=O)[C@H](CCc1ccccc1)N[C@@H](C)C(=O)N1[C@H](C(=O)O)C[C@@H]2CCC[C@@H]21` [RAMI, ramipril], in series [4] (Study 1, expected 32%), the “observed ISCV (intrasubject coefficient of variation) for Cmax” value is listed as 36%. In series [4] (human, plasma, oral, 10 mg), this compound had a half-life of 2.17 to 2.32 h. In series [5], this compound returned a half-life of 1.39 to 1.68 h. Also, in series [1], the AUC(0-inf) amounted to 18.1 ng·h/mL, the AUC(0-t) was found to be 17.1 ng·h/mL, the Cmax came out at 24.1 ng/mL and the Tmax worked out at 0.5 h. This compound gave a half-life in series [1] of 2.03 h. Also, in series [2], the “Subjects with at least one drug‐related TEAE” value is on record as 3 (10.7) n (%). For the same compound, the “median time to ramipril peak concentration” value in series [3] (across both treatments and studies 1 and 2) is 0.50 h.
